Measured values from article PMC6226357 (Breast cancer research and treatment, 2018).
Like-named read-outs stand apart in the source and are kept apart here.

What was measured:
[1] = tested on: tamoxifen-resistant MCF7 xenograft; details: tamoxifen-resistant MCF7 mouse xenograft, compared to enzalutamide; cited from earlier work
[2] = tested on: MDA-MB-453 cells (ER−/AR+); details: higher potency/efficacy than enzalutamide; cited from earlier work
[3] = tested on: women with locally advanced or metastatic TNBC or ER+ breast cancer; assay: Treatment duration, discontinuations and dose modifications; assay type: in vivo, human; details: all dose cohorts; Twenty-one percent
Method in brief: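 Dosing was oral, once daily, in continuous 28-day cycles. Drug was stopped for loss of clinical benefit, an adverse event precluding further participation, or withdrawal of consent. Toxicity was graded by NCI CTCAE v4.03. Evaluations were every two weeks in Cycle 1, then monthly through the end-of-treatment visit.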

[4] = tested on: unresectable locally advanced or metastatic breast cancer; assay: Efficacy: clinical benefit rate and tumor response; assay type: in vivo, human
Method in brief: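 Women with triple-negative or postmenopausal ER+/HER2− unresectable locally advanced or metastatic disease took oral 150-mg tablets once daily in continuous 28-day cycles, in de-escalating cohorts. Imaging used bone scan, CT and/or MRI matching the baseline modality, every 2 months in year one and every 3 months thereafter. Clinical benefit was stable disease, partial or complete response (RECIST 1.1), scored at 16 weeks for TNBC and 24 weeks for ER+.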

[5] = tested on: H16N2 (AR-/PR-/low ER expression); details: higher potency/efficacy than enzalutamide; cited from earlier work
[6] = tested on: AR, wild-type and mutated forms (e.g., F876L and T877A); details: cited from earlier work
[7] = Pharmacokinetics after a single dose of seviteronel; assay type: in vivo, human
Method in brief: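 Women took a single oral dose as 150-mg tablets. Blood was drawn before dosing and at 0.5, 1, 2, 4, 6, 8 and 24 h afterward. Plasma drug was measured by LC-MS/MS, with a lower limit of quantification of 20 ng/mL (0.05 uM). Parameters were derived by noncompartmental analysis.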

[8] = tested on: MCF7 (ER+/low AR expression); details: higher potency/efficacy than enzalutamide; cited from earlier work
[9] = tested on: women with locally advanced or metastatic TNBC or ER+ breast cancer; assay: Phase 1 safety and tolerability: treatment-emergent adverse events and DLT; assay type: in vivo, human
[10] = tested on: tamoxifen-resistant MCF7 cells (TAMR); details: higher potency/efficacy than enzalutamide; cited from earlier work
[11] = tested on: CYP17 lyase versus CYP17 17-α hydroxylase; details: cited from earlier work
metastatic breast cancer = details: cited from earlier work
estradiol = details: cited from earlier work
[12] = randomized phase 2, metastatic ER+ breast cancer, N = 297
[13] = phase 2 TBCRC011, AR+ (ER−/PR−) metastatic breast cancer, N = 26
[14] = MDV3100-11, AR+ TNBC, N = 118, intent to treat AR > 0%, ref (12)

SMILES: CC(C)[C@](O)(c1ccc2cc(OC(F)F)c(OC(F)F)cc2c1)c1c[nH]nn1 [Seviteronel]
- Survival [1]: increased survival
- Tumor growth [1]: inhibited tumor growth
- DHT-stimulated growth [2]: inhibited
- Subjects with a dose reduction due to an AE [3]: 4/19
- Subjects reaching at least CBR16 ([4]; 450 mg QD cohort (RP2D), 2 TNBC CBR16 and 2 ER+ CBR24): 4 of 7
- Subjects reaching CBR24 (24-week clinical benefit rate) ([4]; across dose groups, 2 of 19 subjects): 11%
- Subjects reaching at least CBR16 (16-week clinical benefit rate) ([4]; across dose groups, Five of 19 subjects): 26.3%
- Objective tumor responses ([4]; all dose cohorts): no objective tumor responses
- Cellular proliferation [5]: inhibited
- AR inhibition mechanism [6]: competitive antagonism
- half-life ([7]; female, human, plasma, oral, 750 mg, Half-life, single dose, across 450, 600, 750 mg): 6.4 to 8.4 h
- Dose relationship of peak and trough plasma concentrations and AUC ([7]; single dose, 450-750 mg, women): dose-proportional relationship
- Relationship between exposure and body surface area and body mass index ([7]; three dose levels combined): moderate relationship
- Estrogen-stimulated proliferation and cell growth in a soft agar assay [8]: inhibited
- Deaths reported ([9]; all considered unrelated to study drug (disease progression n=2, hepatic failure n=1, ischemic stroke n=1)): 4
- Fatigue, AE incidence ([9]; female, human, in vivo): 37%
- Nausea, AE incidence ([9]; female, human, in vivo): 42%
- Subjects with SAE Gr 3 or greater ([9]; female, human, in vivo): 12 subjects
- Tremor, AE incidence ([9]; female, human, in vivo): 42%
- Vomiting, AE incidence ([9]; female, human, in vivo): 37%
- Recommended phase 2 dose (RP2D) in women ([9]; female, human, in vivo, po): 450 mg QD
- Hepatic transaminase elevation ([9]; in vivo): not associated with hepatic transaminase elevation
- Hypokalemia ([9]; in vivo): not seen
- Serious adverse events (SAE) Gr 3 or greater, number of events ([9]; in vivo): Fifteen
- Tolerability ([9]; in vivo, po): generally well tolerated
- Growth of tamoxifen-resistant MCF7 cells [10]: inhibited
- Selectivity for CYP17 lyase versus CYP17 17-α hydroxylase inhibition [11]: approximately 10 fold

SMILES: C[C@]12CC[C@H](O)CC1=CC[C@@H]1[C@@H]2CC[C@]2(C)C(c3cccnc3)=CC[C@@H]12 [abiraterone]
- 24-month CBR (metastatic breast cancer; metastatic AR+ TNBC, N = 30, evaluable AR ≥ 10%): 20%
- 24-month CBR (metastatic breast cancer; metastatic ER+/AR+ breast cancer, N = 32, evaluable AR ≥ 1%): 22%
- Median PFS (metastatic breast cancer; [12]): 3.7 months

SMILES: CC(O)(CS(=O)(=O)c1ccc(F)cc1)C(=O)Nc1ccc(C#N)c(C(F)(F)F)c1 (stereo not shown) [bicalutamide]
- 24-week CBR (metastatic breast cancer; [13]): 19%
- Median progression-free survival (PFS) (metastatic breast cancer; [13]): 12 weeks
- Objective responses (metastatic breast cancer; [13]): no objective responses

SMILES: CNC(=O)c1ccc(N2C(=S)N(c3ccc(C#N)c(C(F)(F)F)c3)C(=O)C2(C)C)cc1F [enzalutamide]
- Increase in estradiol (estradiol; given in combination with anastrozole): 40%
- Increase in estradiol (estradiol; given in combination with exemestane): 13%
- 16-week CBR (metastatic breast cancer; [14]): 25%
- 24-week CBR (metastatic breast cancer; [14]): 20%
- Median PFS (metastatic breast cancer; [14]): 12.6 weeks

SMILES: C=C1C[C@@H]2[C@H](CC[C@]3(C)C(=O)CC[C@@H]23)[C@@]2(C)C=CC(=O)C=C12 [exemestane]
- Median PFS (metastatic breast cancer; [12]): 3.7 months

SMILES: N#Cc1ccc(C(c2ccc(C#N)cc2)n2cncn2)cc1 [letrozole]
- Decline in estradiol (estradiol; postmenopausal women with ER+ BC, by 3 months of treatment): approximately 36%
